Laboratory results reported in paper PMC4703501 (Leukemia, 2015).
pIC50: −log10 of the molar value. Entries after “also recorded” stand apart in the source; their conditions may differ. One block for each molecule: values may come before it.

Legend:
[1] = tested on: Granta 519 and Z138 cell lines; assay: MAP kinase pathway; format: cell-based, human; settings: 24 hrs
[2] = tested on: mantle cell lymphoma; settings: refractory or relapsed MCL patients; cited from earlier work
[3] = tested on: Granta 519 and Z138C cells; assay: apoptosis markers; format: cell-based, human; settings: for PARP cleavage at lower concentrations: 72–96 hrs incubation, data not shown
Procedure, shortened: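 Granta 519 and Z138C cells were treated with test compound, then lysed in NP-40 buffer. Western blots on nitrocellulose assessed full-length caspases 3, 7 and 9 and PARP cleavage as apoptosis markers.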

[4] = tested on: Granta 519 and Z138C cells; assay: PI3K/AKT/mTOR pathway western blot; format: cell-based, human; settings: 24 hours
Procedure, shortened: (§1)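 Granta 519 and Z138C cells (RPMI or DMEM, 10% FBS, pen-strep, 37°C, 5% CO₂) received vehicle or increasing concentrations of test compound for 24 hours. Whole-cell extracts were made in NP-40 lysis buffer (Tris pH 7.4, NaF, Na₃VO₄), run on SDS-PAGE and blotted to nitrocellulose. Detection used infrared imaging, GAPDH was the loading control, and 4 independent experiments were done.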

[5] = target: PI3K-δ (Homo sapiens, UniProt O00329); assay: in vitro kinase assay, recombinant protein; format: biochemical
Procedure, shortened: (§2)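 Recombinant kinases were incubated with the indicated concentrations of test compound in in vitro kinase assays. Activity values were plotted against log drug concentration. IC50 came from sigmoidal non-linear regression with variable slope.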

[6] = tested on: Granta 519 and Z138C cells; assay: CDK4/CYCLIN D/Rb pathway western blot; format: cell-based, human; settings: 24 hours; for phosphorylation of pRb and p130: increasing concentrations
Procedure, shortened: as §1

[7] = target: ARK5 (Homo sapiens, UniProt O60285); assay: in vitro kinase assay, recombinant protein; format: biochemical
Procedure, shortened: as §2

[8] = tested on: Z138C cells; assay: cell cycle distribution, propidium iodide flow cytometry; format: cell-based, human; settings: 24 hours; for accumulation of cells in the sub-G1 phase: for ON123300 at higher concentrations
Procedure, shortened: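 Z138C cells were treated with DMSO or increasing concentrations of test compound for 24 hours. They were then ethanol-fixed, PBS-washed and stained with RNase plus propidium iodide at 37°C for 20 min. DNA content was measured by flow cytometry to assign cell-cycle phases.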

[9] = tested on: HeLa cells; assay: TNF-α induced p65 NF-kB phosphorylation western blot; format: cell-based, human; settings: 5ng/ml TNF-α for 5 min after treatment
Procedure, shortened: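 Positive-control system: HeLa cells were pretreated with test compound, then stimulated with 5ng/ml TNF-α for 5 min. Phospho-p65 NF-kB was assessed by western blot of whole-cell extracts.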

[10] = tested on: exponentially growing Z138 cells; assay: p65; format: cell-based, human; settings: 24 hrs
Procedure, shortened: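 Exponentially growing Z138 cells were exposed to test compound. Whole-cell extracts were probed by western blot for p65 (NF-kB) phosphorylation.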

[11] = tested on: SNU-5; assay: GI50 growth inhibition assay; format: cell-based; settings: Homo sapiens, SNU-5, 96 h
Procedure, shortened: (§3)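 Cell lines were grown in DMEM or RPMI with 10% FBS and pen-strep at 37°C, 5% CO₂, and were mycoplasma-negative. Cells were seeded at 2.5×10³ per 0.1 ml per well, and test compound was added 24 hrs later at the indicated concentrations. Viable cells were measured by resazurin (Cell Titer Blue) read-out 96 hrs post-treatment in duplicate wells.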

[12] = tested on: HCT-15; assay: GI50 growth inhibition assay; format: cell-based; settings: Homo sapiens, HCT-15, 96 h
Procedure, shortened: as §3

[13] = tested on: BT-474; assay: GI50 growth inhibition assay; format: cell-based; settings: Homo sapiens, BT-474, 96 h
Procedure, shortened: (§4)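 Cells from ATCC were grown in DMEM or RPMI with 10% FBS and penicillin-streptomycin at 37°C, humidified, 5% CO₂, and tested mycoplasma-negative. They were seeded at 2.5×10³ cells per 0.1 ml per well. Test compound was added 24 hrs after plating at a range of concentrations. Viable cells were measured by Cell Titer Blue from duplicate wells 96 hrs after treatment.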

[14] = maximum tolerated dose study; format: in vivo, CD-1 mice
Procedure, shortened: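 Female CD-1 mice (10–12 weeks), n=3 per group, were used. One arm received a single ip dose of 100 or 200 mg/kg, with toxicity signs and body weight followed for 7 days. The other arm received 200mg/kg ip for 5 consecutive days, followed for 10 days.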

[15] = tested on: COLO-205; assay: GI50 growth inhibition assay; format: cell-based; settings: Homo sapiens, COLO 205, 96 h
Procedure, shortened: as §3

[16] = tested on: GRANTA-519; assay: GI50 growth inhibition assay; format: cell-based; settings: Homo sapiens, Granta-519, 96 h
Procedure, shortened: as §3

[17] = tested on: Z138C; assay: GI50 growth inhibition assay; format: cell-based; settings: Homo sapiens, 96 h
Procedure, shortened: as §4

[18] = tested on: primary patient-derived MCL cells (MEM1, MEM2); assay: Rb and AKT pathway western blot in primary MCL; format: cell-based, human; settings: both primary MCL samples, 18 hrs
Procedure, shortened: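 Red cells were removed from primary MCL samples with ammonium chloride. Cells were then treated with increasing concentrations of test compound for 18 hrs and lysed in RIPA buffer (25mM Tris-HCl pH 7.5, 150mM NaCl, 1% NP40, 1% SDS, phosphatase inhibitors). […], nitrocellulose transfer and infrared imaging.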

[19] = tested on: MCL cell lines; assay: GI50 assays, MCL cell lines versus other tumor types; format: cell-based, human; settings: over a 96 hr period
Procedure, shortened: as §3

[20] = plasma level pharmacokinetics; format: in vivo, CD-1 mice; settings: for area under the curve (AUC) as molar concentration / area under the curve (AUC): plasma
Procedure, shortened: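 Female CD-1 mice (10–12 weeks) received 50mg/kg test compound dissolved in water, ip or by oral gavage. Sampling was at 10, 30 min and 1, 2, 4, 8 h, n=2 per time point, with heart-puncture blood into heparin/EDTA tubes. Plasma was analysed by LC/MS, and AUC was calculated by the trapezoidal rule.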

[21] = previous studies; cited from earlier work
[22] = tested on: SNU-398; assay: GI50 growth inhibition assay; format: cell-based; settings: Homo sapiens, SNU-398, 96 h
Procedure, shortened: as §3

[23] = target: CDK2 (Homo sapiens, UniProt P24941); assay: in vitro kinase assay; format: biochemical; settings: data not shown
[24] = tested on: Z138C xenograft; assay: Z138C tumor xenograft assay; format: in vivo, nu/nu mice
[25] = tested on: BT-20; assay: GI50 growth inhibition assay; format: cell-based; settings: Homo sapiens, BT-20, 96 h
Procedure, shortened: as §3

[26] = tested on: MDA-MB-157; assay: GI50 growth inhibition assay; format: cell-based; settings: Homo sapiens, MDA-MB-157, 96 h
Procedure, shortened: as §3

[27] = tested on: primary patient-derived MCL cells (MEM1 ibrutinib-sensitive, MEM2 ibrutinib-resistant); assay: Annexin V staining of primary patient-derived MCL; format: cell-based, human; settings: 5µM ON123300; 24 hrs (legend: 18 hrs)
Procedure, shortened: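 Patient MCL specimens (lymph node or peripheral blood) made into single-cell suspensions and cryopreserved in 90% FBS/10% DMSO in liquid nitrogen. Cells exposed to the indicated concentrations of test compound for 18 hrs. Apoptosis read as FITC-Annexin V staining by flow cytometry.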

[28] = tested on: MDA-MB-231; assay: GI50 growth inhibition assay; format: cell-based; settings: Homo sapiens, MDA-MB-231, 96 h
Procedure, shortened: as §3

[29] = tested on: DLD-1; assay: GI50 growth inhibition assay; format: cell-based; settings: Homo sapiens, DLD-1, 96 h
Procedure, shortened: as §3

[30] = tested on: SW480; assay: GI50 growth inhibition assay; format: cell-based; settings: Homo sapiens, SW480, 96 h
Procedure, shortened: as §3

[31] = tested on: MIA-PaCa-2; assay: GI50 growth inhibition assay; format: cell-based; settings: Homo sapiens, MIA PaCa-2, 96 h
Procedure, shortened: as §4

[32] = target: CDK5 (Homo sapiens, UniProt Q00535); assay: in vitro kinase assay; format: biochemical; settings: data not shown
[33] = target: CDK8 (Homo sapiens, UniProt P49336); assay: in vitro kinase assay; format: biochemical; settings: data not shown
[34] = target: CDK1 (Homo sapiens, UniProt P06493); assay: in vitro kinase assay; format: biochemical; settings: data not shown
[35] = tested on: mantle cell lymphoma; settings: Phase I trial, patients with refractory disease; cited from earlier work

Chain of PI3K-δ (O00329 whole entry): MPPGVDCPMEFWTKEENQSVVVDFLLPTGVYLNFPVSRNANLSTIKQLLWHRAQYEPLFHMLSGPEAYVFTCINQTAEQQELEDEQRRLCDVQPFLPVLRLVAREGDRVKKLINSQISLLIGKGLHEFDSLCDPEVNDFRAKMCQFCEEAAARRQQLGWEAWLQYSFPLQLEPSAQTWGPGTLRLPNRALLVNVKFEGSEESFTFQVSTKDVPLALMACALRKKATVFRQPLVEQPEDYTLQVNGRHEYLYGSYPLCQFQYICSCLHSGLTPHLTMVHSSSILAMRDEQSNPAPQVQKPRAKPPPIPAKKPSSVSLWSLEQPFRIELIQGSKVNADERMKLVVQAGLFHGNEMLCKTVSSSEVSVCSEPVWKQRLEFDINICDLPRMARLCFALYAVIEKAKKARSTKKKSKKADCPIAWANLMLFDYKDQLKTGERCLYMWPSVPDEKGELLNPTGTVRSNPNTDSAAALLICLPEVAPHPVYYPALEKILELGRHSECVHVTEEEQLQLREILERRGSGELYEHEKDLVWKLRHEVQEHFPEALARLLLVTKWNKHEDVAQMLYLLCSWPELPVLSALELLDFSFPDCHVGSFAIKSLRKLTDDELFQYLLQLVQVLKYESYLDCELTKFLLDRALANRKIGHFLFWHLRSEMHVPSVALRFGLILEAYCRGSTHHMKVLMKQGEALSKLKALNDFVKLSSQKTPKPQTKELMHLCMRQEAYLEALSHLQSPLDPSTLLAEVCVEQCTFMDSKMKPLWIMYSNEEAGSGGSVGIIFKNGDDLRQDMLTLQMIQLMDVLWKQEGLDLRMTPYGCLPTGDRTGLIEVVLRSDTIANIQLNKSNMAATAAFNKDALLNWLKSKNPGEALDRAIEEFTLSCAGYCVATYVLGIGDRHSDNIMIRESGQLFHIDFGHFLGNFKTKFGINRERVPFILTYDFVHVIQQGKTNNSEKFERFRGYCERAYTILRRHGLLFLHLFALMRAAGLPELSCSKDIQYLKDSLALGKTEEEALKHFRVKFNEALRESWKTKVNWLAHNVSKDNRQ
Chain of PI3K-δ (P27986 whole entry partner): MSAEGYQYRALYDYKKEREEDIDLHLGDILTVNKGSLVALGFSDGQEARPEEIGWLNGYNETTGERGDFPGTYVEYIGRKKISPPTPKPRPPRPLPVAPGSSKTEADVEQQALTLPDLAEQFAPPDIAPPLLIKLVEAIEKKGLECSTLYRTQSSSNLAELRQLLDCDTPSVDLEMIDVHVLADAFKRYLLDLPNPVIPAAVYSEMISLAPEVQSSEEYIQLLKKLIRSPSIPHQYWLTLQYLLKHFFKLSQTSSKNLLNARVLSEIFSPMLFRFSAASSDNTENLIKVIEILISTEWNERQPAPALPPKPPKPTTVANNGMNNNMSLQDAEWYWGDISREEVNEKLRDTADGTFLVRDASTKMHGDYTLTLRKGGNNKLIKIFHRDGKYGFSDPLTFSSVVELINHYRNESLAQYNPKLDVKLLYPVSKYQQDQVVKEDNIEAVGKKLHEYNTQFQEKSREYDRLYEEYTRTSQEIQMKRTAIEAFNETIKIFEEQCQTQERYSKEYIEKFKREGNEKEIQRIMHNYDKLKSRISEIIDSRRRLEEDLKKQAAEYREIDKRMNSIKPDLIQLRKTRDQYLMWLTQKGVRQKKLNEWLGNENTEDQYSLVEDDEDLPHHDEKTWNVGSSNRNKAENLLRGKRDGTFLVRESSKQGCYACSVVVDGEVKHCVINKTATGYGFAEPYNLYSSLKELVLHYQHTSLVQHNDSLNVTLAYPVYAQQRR
Chain of CDK5 (Q00535 whole entry): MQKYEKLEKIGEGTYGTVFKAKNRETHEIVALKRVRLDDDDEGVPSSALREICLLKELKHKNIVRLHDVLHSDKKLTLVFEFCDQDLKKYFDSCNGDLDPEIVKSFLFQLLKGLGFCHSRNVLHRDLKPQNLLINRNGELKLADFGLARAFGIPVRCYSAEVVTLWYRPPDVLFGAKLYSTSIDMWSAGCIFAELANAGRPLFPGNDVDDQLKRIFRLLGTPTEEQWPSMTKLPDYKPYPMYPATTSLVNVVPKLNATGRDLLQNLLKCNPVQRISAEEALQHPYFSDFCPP
Chain of CDK5 (Q15078 99-307 partner limits assumed): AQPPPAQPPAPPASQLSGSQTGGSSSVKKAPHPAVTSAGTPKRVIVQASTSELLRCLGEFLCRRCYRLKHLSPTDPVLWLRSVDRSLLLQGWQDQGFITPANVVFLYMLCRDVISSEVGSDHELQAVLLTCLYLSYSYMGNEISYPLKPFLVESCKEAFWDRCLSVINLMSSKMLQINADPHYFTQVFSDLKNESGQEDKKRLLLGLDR
Chain of ARK5 (O60285 whole entry): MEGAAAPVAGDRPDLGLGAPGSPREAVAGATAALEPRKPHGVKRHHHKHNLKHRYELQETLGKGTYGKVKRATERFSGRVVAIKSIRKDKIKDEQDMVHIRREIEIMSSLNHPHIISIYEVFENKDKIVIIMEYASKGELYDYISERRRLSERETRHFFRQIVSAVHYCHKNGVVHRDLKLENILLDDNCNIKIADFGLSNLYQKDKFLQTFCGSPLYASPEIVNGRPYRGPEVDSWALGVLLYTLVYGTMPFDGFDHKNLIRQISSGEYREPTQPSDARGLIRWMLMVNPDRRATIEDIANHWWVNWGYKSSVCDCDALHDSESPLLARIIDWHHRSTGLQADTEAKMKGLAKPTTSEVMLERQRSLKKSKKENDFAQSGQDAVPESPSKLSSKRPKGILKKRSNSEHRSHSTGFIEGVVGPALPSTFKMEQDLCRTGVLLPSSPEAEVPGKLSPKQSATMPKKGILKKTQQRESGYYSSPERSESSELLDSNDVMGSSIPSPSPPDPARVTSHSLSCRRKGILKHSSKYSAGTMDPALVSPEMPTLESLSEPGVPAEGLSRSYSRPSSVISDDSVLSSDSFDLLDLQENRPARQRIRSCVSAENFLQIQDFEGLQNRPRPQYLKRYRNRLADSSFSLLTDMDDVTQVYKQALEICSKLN
Chain of CDK8 (P49336 whole entry): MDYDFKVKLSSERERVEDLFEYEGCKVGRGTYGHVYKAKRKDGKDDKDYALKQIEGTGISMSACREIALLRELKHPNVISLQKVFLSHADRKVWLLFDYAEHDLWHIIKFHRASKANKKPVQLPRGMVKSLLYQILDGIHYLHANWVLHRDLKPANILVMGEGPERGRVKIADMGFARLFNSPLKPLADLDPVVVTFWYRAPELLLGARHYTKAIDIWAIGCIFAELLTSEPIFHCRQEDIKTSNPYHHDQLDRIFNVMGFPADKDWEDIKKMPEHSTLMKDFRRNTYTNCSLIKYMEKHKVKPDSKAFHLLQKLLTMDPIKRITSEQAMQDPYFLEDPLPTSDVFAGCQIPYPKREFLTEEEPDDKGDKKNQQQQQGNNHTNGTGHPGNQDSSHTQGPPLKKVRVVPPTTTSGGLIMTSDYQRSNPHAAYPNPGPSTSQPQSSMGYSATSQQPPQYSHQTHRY
Chain of CDK8 (P24863 whole entry partner): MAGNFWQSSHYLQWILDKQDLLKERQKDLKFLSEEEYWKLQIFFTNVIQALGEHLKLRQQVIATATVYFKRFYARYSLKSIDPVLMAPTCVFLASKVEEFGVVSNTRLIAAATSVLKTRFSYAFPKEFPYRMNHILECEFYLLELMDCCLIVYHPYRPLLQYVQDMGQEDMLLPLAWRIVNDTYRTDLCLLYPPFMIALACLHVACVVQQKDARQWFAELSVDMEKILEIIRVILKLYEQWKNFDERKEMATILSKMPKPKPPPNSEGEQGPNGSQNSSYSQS
Chain of CDK1 (P06493 whole entry): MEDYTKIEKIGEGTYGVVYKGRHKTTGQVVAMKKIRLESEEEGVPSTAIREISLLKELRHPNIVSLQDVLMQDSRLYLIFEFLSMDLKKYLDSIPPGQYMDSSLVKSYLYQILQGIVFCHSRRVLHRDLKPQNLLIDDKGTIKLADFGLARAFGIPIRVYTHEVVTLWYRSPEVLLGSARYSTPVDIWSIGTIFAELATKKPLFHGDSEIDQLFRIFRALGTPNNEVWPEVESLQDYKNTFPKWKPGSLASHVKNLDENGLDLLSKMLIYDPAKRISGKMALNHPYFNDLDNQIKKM
Chain of CDK1 (P14635 whole entry, further chain): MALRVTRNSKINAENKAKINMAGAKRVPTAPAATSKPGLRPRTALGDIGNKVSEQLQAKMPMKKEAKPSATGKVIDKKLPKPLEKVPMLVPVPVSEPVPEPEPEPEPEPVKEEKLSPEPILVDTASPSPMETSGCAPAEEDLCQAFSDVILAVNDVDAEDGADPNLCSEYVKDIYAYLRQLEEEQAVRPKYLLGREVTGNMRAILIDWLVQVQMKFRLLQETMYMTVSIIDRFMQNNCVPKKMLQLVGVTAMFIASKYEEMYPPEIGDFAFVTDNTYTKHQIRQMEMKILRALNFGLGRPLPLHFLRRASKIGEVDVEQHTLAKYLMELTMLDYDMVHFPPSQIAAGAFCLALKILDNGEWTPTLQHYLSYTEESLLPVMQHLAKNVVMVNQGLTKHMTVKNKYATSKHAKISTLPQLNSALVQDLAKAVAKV

Structure (SMILES): N#CC(=C(/N)Sc1ccccc1N)/C(C#N)=C(/N)Sc1ccccc1N [U0126]
phosphorylation status of MEK or ERK kinases [1]: potently inhibited

Structure (SMILES): C=CC(=O)N1CCC[C@@H](n2nc(-c3ccc(Oc4ccccc4)cc3)c3c(N)ncnc32)C1 [Ibrutinib]
patients with complete remission [2]: approximately 21%

pIC50 [5]: < 5.00
inhibitory activity against PI3K-δ ([5]; in vitro kinase assay): failed to show any inhibitory activity
pIC50 [7]: < 5.30
Structure (SMILES): CC(=O)c1c(C)c2cnc(Nc3ccc(N4CCNCC4)cn3)nc2n(C2CCCC2)c1=O [PD0332991, reference compound]
PARP cleavage at lower concentrations [3]: did not show any PARP cleavage
evidence of apoptosis (PARP cleavage, caspases) ([3]; 24 hrs, increasing concentrations): no evidence of apoptosis
phosphorylation status of AKT, mTOR, 4EBP1 and S6 ribosomal protein (S6RB) [4]: no discernable change
levels of CDK4 and CDK2 [6]: unaffected
p21 levels [6]: not readily seen
phosphorylation of pRb and p130 [6]: inhibited the phosphorylation of pRb and p130
accumulation of cells in the sub-G1 phase [8]: little or no accumulation of cells in the sub-G1 phase
accumulation of cells in the G1 phase ([8]; increasing concentrations): rapid accumulation of the cells in the G1 phase
phosphorylation status of p65 [9]: little or no effect
phosphorylation status of p65 (NF-kB) [10]: no change
phosphorylation status of MEK or ERK kinases [1]: neither ON123300 nor PD0332991 has any effect

Structure (SMILES): Nc1ccc2ncnc(NCCc3ccc(Oc4ccccc4)cc3)c2c1 [QNZ]
phosphorylation status of p65 [9]: strong inhibition

Structure (SMILES): CN1CCN(c2ccc(Nc3ncc4cc(C#N)c(=O)n(C5CCCC5)c4n3)cc2)CC1 [ON123300, 8-cyclopentyl-2-[4-(4-methyl-piperazin-1-yl)-phenylamino]-7-oxo-7,8-dihydro-pyrid o[2,3-d]pyrimidine-6-carbonitrile]
PARP cleavage at lower concentrations [3]: readily resulted in PARP cleavage
concentration at which PARP cleavage is seen ([3]; 24 hrs): greater than or equal to 2.5 µM
levels of full-length caspases 3, 7 and 9 ([3]; 24 hrs): decreases in the levels of full-length forms of caspases 3, 7 and 9
GI50 [11]: 200 nM
GI50 [12]: 400 nM
AKT Ser473 phosphorylation [4]: inhibition of AKT Ser473 phosphorylation
FOXO1 phosphorylation [4]: inhibition of FOXO1 phosphorylation
mTOR phosphorylation at Ser2481 [4]: inhibition of mTOR phosphorylation at Ser2481
phosphorylation of 4EBP1 and S6RB [4]: inhibited
GI50 [13]: 250 nM
survival rate ([14]; 200mg/kg ip for 5 consecutive days, at least 10 days post-administration): 100%
signs of toxicity ([14]; 200mg/kg ip for 5 consecutive days, data not shown): did not exhibit any signs of toxicity
toxicity ([14]; mice, administered orally or intraperitoneally): minimally toxic
survival rate ([14]; single ip dose 100 or 200 mg/kg, 7 days): 100%
signs of toxicity and body weights ([14]; single ip dose 100 or 200 mg/kg, monitored 7 days): No signs of toxicity or weight loss
GI50 [15]: 200 nM
GI50 [16]: 35 nM
GI50 [17]: 25 nM
levels of Rb and AKT phosphorylation [18]: reductions in the levels of Rb and AKT phosphorylation
phosphorylation of S6RB [18]: inhibited
levels of CDK4 and CDK2 [6]: unaffected
p21 levels [6]: loss of p21 levels
levels of CYCLIN D1 ([6]; as a function of concentration): declined
phosphorylation of pRb and p130 [6]: inhibited the phosphorylation of pRb and p130
concentrations inducing growth arrest and cell death [19]: 25 to 50 nM
oral bioavailability ([20]; mice): orally bio-available
area under the curve (AUC) as molar concentration ([20]; 50mg/kg ip): 16.71 µM/ml/hr
area under the curve (AUC) ([20]; 50mg/kg ip injection): 7.18 µg/mL/h
area under the curve (AUC) ([20]; 50mg/kg oral gavage (po)): 2.78 µg/mL/h
area under the curve (AUC) as molar concentration ([20]; 50mg/kg po): 6.47 µM/ml/hr
concentrations at which cells accumulated in the G1 phase [8]: 0.1 to 1.0 µM
accumulation of cells in the sub-G1 phase [8]: eventually accumulated in the sub-G1 phase
blood-brain barrier crossing [21]: readily crosses the blood-brain barrier
GI50 [22]: 300 nM
inhibitory activity against CDK2 [23]: little inhibitory activity
phosphorylation status of p65 [9]: little or no effect
phosphorylation status of p65 (NF-kB) [10]: no change
total body weights ([24]; 100mg/kg daily treatment): did not cause a significant reduction
tumor growth ([24]; 100mg/kg daily, ip, 2-week period, p<0.05): significantly inhibited; also recorded: markedly inhibited tumor growth
GI50 [25]: 100 nM
GI50 [26]: 250 nM
cells stained Annexin V+ [27]: ~100%
GI50 [28]: 200 nM
GI50 [29]: 100 nM
GI50 [30]: 100 nM
GI50 [31]: 250 nM
inhibitory activity against CDK5 [32]: little inhibitory activity
inhibitory activity against CDK8 [33]: little inhibitory activity
inhibitory activity against CDK1 [34]: little inhibitory activity
phosphorylation status of MEK or ERK kinases [1]: neither ON123300 nor PD0332991 has any effect

Structure (SMILES): CC[C@H](Nc1ncnc2[nH]cnc12)c1nc2cccc(F)c2c(=O)n1-c1ccccc1 [idelalisib]
efficacy as a single agent [35]: modestly effective
